Results collected from several papers.
Each line is one published result; the experiments were not run side by side.
Target: SRSF protein kinase 3 (SRPK3, Homo sapiens, UniProt Q9UPE1)

SMILES | read-out | method | tested at | remaining binding [%]
CN(c1nccc(-c2cnn3ncccc23)n1)C1CC1 | binding | – | 1 µM | 83
C[C@@H]1CN(c2ccc3ncc(-c4ccc5[nH]nc(C6CC6)c5c4)n3n2)C[C@H](C)O1 | binding | competition with immobilised ligand | 0.5 µM | 85
O=C(NCCCN1CCOCC1)c1ccc(Nc2ncc(Cl)c(-c3ccc(Cl)s3)n2)cc1 | binding | competition with immobilised ligand | 1 µM | 100
N#Cc1ccccc1CSc1nnc2c(n1)[nH]c1ccccc12 | binding | competition with immobilised ligand | 10 µM | 75
CCC(=N\O)/C(C)=C/c1ccc(F)cc1 | cell-free assay | competition with immobilised ligand | 1 µM | 91
Cc1cnn2ncc(-c3ccnc(N(C)C)n3)c2c1 | binding | – | 1 µM | 56
CCS(=O)(=O)c1cc2cc(C[C@@](O)(CC(C)(C)c3ccc(F)cc3C(N)=O)C(F)(F)F)[nH]c2cn1 | cell-free assay | competition with immobilised ligand | 1 µM | 100
O=C(c1ccc(Nc2nccc(-c3cc4ccccc4s3)n2)cc1)N1CCC(N2CCCC2)CC1 | binding | competition with immobilised ligand | 1 µM | 100
CC1CCCN1c1nccc(-c2cnn3ncccc23)n1 (stereo not drawn) | binding | – | 1 µM | 86
CS(=O)(=O)N1CCCC(NC(=O)[C@H](CCC2CCCCC2)NC(=O)c2ccc(CNC(=O)c3cnc4ccccn34)cc2)C1 (stereo partly drawn) | cell-free assay | competition with immobilised ligand | 0.1 µM | 100
O=C(c1ccc(Nc2ncc(Cl)c(-c3cc4ccccc4s3)n2)cc1)N1CCC(N2CCCC2)CC1 | binding | competition with immobilised ligand | 1 µM | 100
C[C@H]1CCN(c2nccc(-c3cnn4ncccc34)n2)C1 | binding | – | 1 µM | 68
Nc1ncc2c(n1)-c1c([nH]c3ccc(C#CC4CC4)cc13)CCCC2 | binding | competition with immobilised ligand | 1 µM | 90
c1cncc(-c2cccc(Nc3nccc(NC4CCCCC4)n3)c2)c1 | binding | competition with immobilised ligand | 10 µM | 55
COc1cnc(Nc2cccc(S(N)(=O)=O)c2)nc1N1CCN(c2ccccc2)C(=O)C1 | binding | competition with immobilised ligand | 1 µM | 79
CCN1CCN(Cc2ccc(C(=O)Nc3ccc(C)c(Oc4ccc5c(c4)CC(=O)N5)c3)cc2C(F)(F)F)CC1 | binding | competition with immobilised ligand | 1 µM | 99
CCCCN(CCCC)C(=O)CN1C[C@@H](c2cc(OC)c3c(c2)OCO3)[C@H](C(=O)O)[C@H]1CC(C)(C)CCC | cell-free assay | competition with immobilised ligand | 1 µM | 100
O=C(NCC1CCOCC1)c1n[nH]cc1NC(=O)c1c(F)cccc1F | binding | competition with immobilised ligand | 1 µM | 83
C[C@@H]1CN(c2cc(-c3n[nH]c4ccc(OC5(C)CC5)cc34)ncn2)C[C@H](C)O1 | cell-free assay | competition with immobilised ligand | 0.1 µM | 100
CC(C)(C)c1ccc(-c2nc(CBr)nn2-c2cccc(O)c2)cc1 | cell-free assay | competition with immobilised ligand | 10 µM | 100
Cc1c(C(=O)O)cc(-c2ccc(C3CCNCC3)cc2)c2ccc(-c3ccc(C(F)(F)F)cc3)cc12 | binding | competition with immobilised ligand | 1 µM | 100
c1cnn2ncc(-c3ccnc(N4CCC45COC5)n3)c2c1 | binding | – | 1 µM | 66
CO[C@H]1CC[C@H](CNc2ccc(S(=O)(=O)NC(=O)c3ccc(N4CCN(CC5=C(c6ccc(Cl)cc6)CC(C)(C)CC5)CC4)cc3Oc3cnc4[nH]ccc4c3)cc2[N+](=O)[O-])CC1 | cell-free assay | competition with immobilised ligand | 1 µM | 100
N[C@H]1CCN(c2nccc(-c3cnn4ncccc34)n2)C1 | binding | – | 1 µM | 66
